Results pooled from the literature.
Lines come from different studies, so protocols differ.
Target: Serine/threonine-protein kinase SIK3 (SIK3, Homo sapiens, UniProt Q9Y2K2)

Cc1ccc(NC(=O)c2ccnc(C(F)(F)F)c2)cc1-c1cc(OCCO)nc(N2CCOCC2)c1 — remaining binding (binding, competition with immobilised ligand; 1 µM): 86%
CCCCC(=O)Nc1ccc(-c2ccc3ncn(CCC)c(=O)c3c2)cn1 — remaining binding (binding, competition with immobilised ligand; 0.5 µM): 100%
C1=C/COCc2cc(ccc2OCCN2CCCC2)Nc2nccc(n2)-c2cccc(c2)COC/1 — remaining signal (cell-free assay; 0.1 µM): 83%
Cc1cc(O)c(-c2ccc([C@@H](C)CN(C)C)cc2)c2c1[nH]c(=O)c1sccc12 — inhibition (enzyme activity, inhibitor; 0.1 µM): -11.2%
CO[C@@H]1[C@H](N(C)C(=O)c2ccccc2)C[C@H]2O[C@]1(C)n1c3ccccc3c3c4c(c5c6ccccc6n2c5c31)C(=O)NC4 — inhibition (enzyme activity, inhibitor; 1 µM): 79%
CN1CCN(C(=O)c2ccc(NC(=O)Nc3ccc(N(C)c4ccnc(Nc5ccc(CS(C)(=O)=O)cc5)n4)cc3)cc2)CC1 — remaining binding (binding, competition with immobilised ligand; 1 µM): 86%
CC(C)S(=O)(=O)c1ccc2nccc(Nc3ccc4sc(C5CCCC5)nc4c3)c2c1 — activity vs control (enzyme activity, inhibitor; 1 µM): 104%
C=CC(=O)N1CCC([C@@H]2CCNc3c(C(N)=O)c(-c4ccc(Oc5ccccc5)cc4)nn32)CC1 — inhibition (enzyme activity, inhibitor; 1 µM): 9%
C#Cc1cc(-c2cc(Nc3nc(N[C@@H](C)c4ccc(F)cn4)ncc3Cl)n[nH]2)ccc1C=O — inhibition (enzyme activity, inhibitor; 0.2 µM): 31.1%
